Results pooled from the literature.
Lines come from different studies, so protocols differ.
Target: Mitogen-activated protein kinase 11 (MAPK11, Homo sapiens, UniProt Q15759)

| SMILES | observed | mode | technique | tested at | quantity | result |
| --- | --- | --- | --- | --- | --- | --- |
| Cn1c2c(c3ccc(Cl)c(Cl)c31)C(C#N)C1(CCOCC1)NC2=O (stereo not shown) | thermal stability | – | DSF | 10 µM | ΔTm | 0.4 °C |
| CNc1cccc2cc(C(=O)Nc3ccc(C(=O)O)cc3)c(=O)[nH]c12 | enzyme activity | inhibitor | – | 10 µM | inhibition | -2.4% |
| COc1cc2ncnc(Nc3ccc(Oc4ccccc4)cc3C)c2cc1OC | enzyme activity | inhibitor | – | 1 µM | inhibition | 5% |
| CCN(CC)CCNC(=O)c1c(C)[nH]c(/C=C2\C(=O)Nc3ccc(F)cc32)c1C | enzyme activity | inhibitor | – | 0.3 µM | inhibition | -5% |
| CC1=C(C#N)C(c2ccc3c(c2)c(NC(=O)c2ccccc2C)nn3C)C(C#N)=C(C)N1 | cell-free assay | – | competition with immobilised ligand | 1 µM | remaining binding | 100% |
| Cc1ccc(NC(=O)c2ccc(C)c(C(F)(F)F)c2)cc1C#Cc1nn(C2CCC(O)CC2)c2ncnc(N)c12 (stereo not shown) | cell-free assay | – | – | 10 µM | remaining signal | -2% |
| CNCc1ccccc1-c1csc([C@H](C)Nc2nc(C)nc3cc(OC)c(OC)cc23)c1 | cell-free assay | – | competition with immobilised ligand | 1 µM | remaining binding | 100% |
| CC(C)(C)C(=O)c1sc(NC2CCCCC2)nc1N | enzyme activity | inhibitor | – | 10 µM | remaining activity | 82% |
| CCCS(=O)(=O)Nc1ccc(F)c(C(=O)c2c[nH]c3ncc(-c4ccc(Cl)cc4)cc23)c1F | enzyme activity | inhibitor | – | 1 µM | inhibition | < 10% |
| O=C(Nc1ccc(Oc2ccc(F)cc2)cc1)N1CCc2ncccc2[C@H]1c1ccc(F)cc1 | cell-free assay | – | competition with immobilised ligand | 1 µM | remaining binding | 100% |
| CC(C)(C)c1nc(-c2cccc(NS(=O)(=O)c3c(F)cccc3F)c2F)c(-c2ccnc(N)n2)s1 | enzyme activity | inhibitor | radiometric | 1 µM | remaining activity | 104% |
| Nc1cnc(N2CCc3cc(S(=O)(=O)Nc4c(F)cc(Cl)cc4F)cc(N4CCCC4=O)c32)nc1 | cell-free assay | – | competition with immobilised ligand | 1 µM | remaining binding | 100% |
| CN(c1ncccc1CNc1nc(Nc2ccc3c(c2)CC(=O)N3)ncc1C(F)(F)F)S(C)(=O)=O | enzyme activity | inhibitor | – | 1 µM | inhibition | 7.8% |
| O=C1NC(=O)c2cc(Nc3ccc(F)cc3)c(Nc3ccc(F)cc3)cc21 | cell-free assay | – | – | 0.5 µM | remaining signal | 94.6% |
| Cn1c2c(c3ccccc31)C(C#N)C(C)(C)NC2=O (stereo not shown) | thermal stability | – | DSF | 10 µM | ΔTm | -0.7 °C |
| C[S+]([O-])c1ccc(-c2nc(-c3ccncc3)c(-c3ccc(F)cc3)[nH]2)cc1 (stereo not shown) | cell-free assay | – | – | 0.5 µM | remaining signal | 68.9% |
| O=C(Nc1cnn(-c2csc(C(=O)NC3COC3)c2)c1)Nc1c(F)cccc1Cl | enzyme activity | inhibitor | – | 5 µM | remaining activity | 91.7% |
| CCN1CCC2(CC1)NC(=O)c1c(c3ccc(Cl)c(Cl)c3n1C)C2C#N (racemic) | thermal stability | – | DSF | 10 µM | ΔTm | -0.3 °C |
| Cc1nc(Cc2cccc(C(F)(F)F)c2)sc1-c1ccc(C(N)=O)nc1 | cell-free assay | – | competition with immobilised ligand | 1 µM | remaining binding | 95% |
| CC(C)(O)[C@H]1CC[C@H](Nc2ccc3ncc(-c4cccc(C(F)(F)F)c4)n3n2)CC1 | enzyme activity | inhibitor | – | 1 µM | remaining activity | 103% |
| Cn1nc(C(=O)NCc2ccc(C(=O)O)cc2)cc1-c1ccc2[nH]ccc2c1 | cell-free assay | – | competition with immobilised ligand | 0.1 µM | remaining binding | 86% |
| FC(F)c1nc2ccccc2n1-c1nc(N2CCOCC2)nc(N2CCOCC2)n1 | enzyme activity | inhibitor | – | 10 µM | remaining activity | 95% |
